The structures appear in SMILES notation. Activity calls are given as the source filed them. The rule behind the calls is not given here. Bounds are passed on as bounds.

This note sets out measurements from ChEMBL document CHEMBL1149480, “Discovery of a novel series of inhibitors of human cytomegalovirus primase” (Bioorg Med Chem Lett, 2006).

Assay [1] has as its system Human immunodeficiency virus. The assay is described as follows: Antiviral activity against HIV. It counts as functional, organism-based.
Another assay concerns Murid betaherpesvirus 2. As to the kind of experiment: Antiviral activity against rat CMV. The assay is classed as functional, organism-based.
The test system of the next assay is Human betaherpesvirus 6. The assay is described as follows: Antiviral activity against HHV6. It counts as functional, organism-based.
For another assay, the system named is Human alphaherpesvirus 1. The assay is described as follows: Antiviral activity against HSV. The assay is classed as functional, organism-based.
For assay [2], the system named is Human betaherpesvirus 5. The assay is described as follows: Inhibition of human CMV growth by viral yield assay. It counts as functional. Put shortly:
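Viral yield: once CPE appeared, well supernatants were serially diluted 1:2 sixteen times and used to infect fresh HFF cells (10^4/well). Inoculum was removed after 1 h; cells were incubated 5–7 days until CPE. Yield was quantified and IC99.9 taken as the drug concentration giving 99.9% inhibition of replication.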

For the next assay, the system named is Human gammaherpesvirus 4. As to the kind of experiment: Antiviral activity against EBV. The assay is classed as functional, organism-based.
Assay [3] has as its system HFF. As to the kind of experiment: Cytotoxicity against HFF cells. It counts as functional, cell-based. Particulars: Homo sapiens. Put shortly: (§1)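 HFF or Jurkat cells were seeded and compound added 3 h later. Alamar blue staining at 0, 24, 48 and 72 h, then a further 3 h incubation, with fluorescence read-out. IC50 is the concentration inhibiting cell growth by 50%.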

The test system of the next assay is Jurkat. The assay is described as follows: Cytotoxicity against human Jurkat cells. It counts as functional, cell-based. In a few lines: as §1
Assay [4] is described as follows: Ratio of antiviral activity against human CMV to rhesus CMV. The assay is classed as functional, Cercopithecine herpesvirus 8.
Assay [5] has as its system HFF. As to the kind of experiment: Antiviral activity against human CMV by dot blot assay in HFF cells. The assay is classed as functional, cell-based. Put shortly: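 Dot blot DNA replication readout. HFF cells were seeded at 2 × 10^4 cells/well and infected with rhCMVLuc, clinical isolates or wild-type virus, then incubated 72 h with drug. Cells were lysed in 0.4 N NaOH, 0.5 M EDTA, applied to membrane by microfiltration and UV-crosslinked. DNA was hybridized to a hCMV-specific 32P probe and detected by phosphorimaging.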

Another assay concerns Caviid betaherpesvirus 2. As to the kind of experiment: Antiviral activity against guinea pig CMV. It counts as functional, organism-based.
Another assay has as its system Murid betaherpesvirus 1. The assay is described as follows: Antiviral activity against mouse CMV. The assay is classed as functional, organism-based.
Assay [6] has as its system Human betaherpesvirus 5. As to the kind of experiment: Inhibition of human CMV growth by plaque reduction assay. It counts as functional. Put shortly: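 Plaques counted after 10-day incubation of 10^5 cells infected with 1000 pfu of wild-type, clinical-isolate or resistant virus; IC99.9 is the drug amount inhibiting plaque formation by 99.9%.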
The subject of assay [7] is DNA primase UL70 (Human cytomegalovirus). The assay is described as follows: Binding affinity to human CMV UL70 primase by immunoprecipitation assay. Particulars: Human betaherpesvirus 5; tested as the 3H-labelled form.
Assay [8] deals with HFF. The assay is described as follows: Antiviral activity against human CMV by luciferase reporter gene assay in HFF cells. The assay is classed as functional, cell-based. Put shortly:
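HFF cells (10^4/well) were rested 2 h, then infected with rhCMVLuc at MOI 1 pfu/cell. Inoculum was removed after 1 h and drug added (0.005–5 µM or 0.05–50 µM) for 48 h at 37 °C. Luciferase was read with Mg(OAc)2, 30 mM Tricine pH 7.8 and 200 µM EDTA. IC50 is 50% inhibition of hCMV DNA replication.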

For `Cc1nc(NC2CCc3ccccc32)nc(-n2ccnc2C)c1[N+](=O)[O-]` (stereo not drawn), the result (in [1]; with Murid betaherpesvirus 2; in the assay with Human betaherpesvirus 6; in the assay on Human alphaherpesvirus 1; in the assay on Human gammaherpesvirus 4; in the assay with Caviid betaherpesvirus 2) was inactive. In addition, the outcome with Murid betaherpesvirus 1 was inactive. In addition, the IC100 in the assay on Human betaherpesvirus 5 [2] was found to be 0.1 µM; in the assay on Human betaherpesvirus 5 [6], 0.5 µM. Also, the figures for the half-inhibitory concentration (IC50) in the assay with HFF [3], with Jurkat and in the assay on HFF [5] were greater than 100 µM, 100 µM and 0.053 µM, respectively. Further, the Selectivity ratio entry in assay [4] was “>=10”.
In the case of `CCc1nc(N(C)Cc2ccccc2)nc(-n2ccnc2C)c1[N+](=O)[O-]`, the result (in assay [1]; in [1] (tested as the 3H-labelled form); in the assay on Murid betaherpesvirus 2; in the assay with Murid betaherpesvirus 2 (tested as the 3H-labelled form); in the assay with Human betaherpesvirus 6; with Human betaherpesvirus 6 (tested as the 3H-labelled form)) was inactive. In addition, the result with Human alphaherpesvirus 1, in the assay on Human alphaherpesvirus 1 (tested as the 3H-labelled form), in the assay on Human gammaherpesvirus 4, in the assay on Human gammaherpesvirus 4 (tested as the 3H-labelled form), in the assay on Caviid betaherpesvirus 2 and in the assay on Caviid betaherpesvirus 2 (tested as the 3H-labelled form) was inactive. Also, the outcome in the assay on Murid betaherpesvirus 1 and in the assay with Murid betaherpesvirus 1 (tested as the 3H-labelled form) was inactive. The outcome in assay [7] was Active. In the assay with HFF [8], inhibition was half-maximal at 0.17 µM (IC50). Further, the Selectivity ratio entry in [4] is given as “>=10”.
On to `Cc1nc(N(C)Cc2ccccc2)nc(-n2ccnc2C)c1[N+](=O)[O-]`, for which the result (in [1]; in the assay on Murid betaherpesvirus 2; in the assay with Human betaherpesvirus 6; in the assay on Human alphaherpesvirus 1; in the assay on Human gammaherpesvirus 4; with Caviid betaherpesvirus 2) was inactive. Further, the result with Murid betaherpesvirus 1 was inactive. The IC100 in the assay on Human betaherpesvirus 5 [2] came out at 0.2 µM; in the assay with Human betaherpesvirus 5 [6] it was 0.5 µM. The half-inhibitory concentration (IC50) in the assay on HFF [3] is greater than 100 µM; with HFF [8] it was 0.039 µM; in the assay with Jurkat, 25 µM; with HFF [5], 0.061 µM. Moreover, in [4], the Selectivity ratio entry is on record as “>=10”.
Regarding `Cc1nc(N(C)c2ccccc2)nc(-n2ccnc2C)c1[N+](=O)[O-]`, the result (in assay [1]; in the assay on Murid betaherpesvirus 2; with Human betaherpesvirus 6; with Human alphaherpesvirus 1; with Human gammaherpesvirus 4; in the assay with Caviid betaherpesvirus 2) was inactive. Moreover, the result in the assay on Murid betaherpesvirus 1 was inactive. In addition, the IC100 with Human betaherpesvirus 5 [2] was 2 µM; in the assay with Human betaherpesvirus 5 [6] it was 2.5 µM. The IC50 is 100 µM in the assay on HFF [3], 0.55 µM in the assay with HFF [8], 80 µM in the assay on Jurkat and 0.3 µM in the assay with HFF [5]. The Selectivity ratio entry in assay [4] is listed as “>=10”.
